Reference: ChEMBL document CHEMBL1138503, “(Z)- and (E)-2-(1,2-dihydroxyethyl)methylenecyclopropane analogues of 2'-deoxyadenosine and 2'-deoxyguanosine. Synthesis of all stereoisomers, absolute configuration, and antiviral activity” (J Med Chem, 2009)
Calls of active or inactive are those of the source. The calls are words filed in the database; no cut-off is given here.

Experiments:
Human betaherpesvirus 5 [1] = experiment: Antiviral activity against Human cytomegalovirus Towne infected in human foreskin fibroblast cells by plaque reduction assay; format: functional, organism-based; conditions: Human betaherpesvirus 5, Towne
Outline: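 HCMV Towne in human foreskin fibroblasts, plaque reduction assay; EC50 from plaque counts; cytotoxicity scored visually in uninfected HFF used for the plaque assays.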

Human betaherpesvirus 5 [2] = experiment: Antiviral activity against Human cytomegalovirus AD169 infected in human foreskin fibroblast cells assessed as inhibition of virus-induced cytopathic effect; format: functional, organism-based; conditions: Human betaherpesvirus 5, AD169, Fibroblast
Outline: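 HCMV strain AD169 grown in human foreskin fibroblasts; cytopathic effect (CPE) inhibition assay gives EC50; cytotoxicity taken by neutral red uptake.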

Human gammaherpesvirus 4 = experiment: Antiviral activity against Epstein-Barr virus infected in human Akata cells by DNA hybridization assay; format: functional, organism-based; conditions: human gammaherpesvirus 4, Akata
Outline: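 EBV DNA hybridization assay run in Akata cells; EC50 by DNA hybridization.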

[3] = Cytotoxicity against human Akata cells; format: cell-based
Hepatitis B virus = experiment: Antiviral activity against Hepatitis B virus; format: functional, organism-based
Hepatitis C virus = experiment: Antiviral activity against Hepatitis C virus; format: functional, organism-based; conditions: Hepacivirus hominis
[4] = target: T1, Adenosine deaminase (Bos taurus) (UniProt P56658); experiment: Activity of calf intestine adenosine deaminase assessed as deamination after 24 hrs; design: concentration or dose not given beside the values
T1 sequence (whole entry): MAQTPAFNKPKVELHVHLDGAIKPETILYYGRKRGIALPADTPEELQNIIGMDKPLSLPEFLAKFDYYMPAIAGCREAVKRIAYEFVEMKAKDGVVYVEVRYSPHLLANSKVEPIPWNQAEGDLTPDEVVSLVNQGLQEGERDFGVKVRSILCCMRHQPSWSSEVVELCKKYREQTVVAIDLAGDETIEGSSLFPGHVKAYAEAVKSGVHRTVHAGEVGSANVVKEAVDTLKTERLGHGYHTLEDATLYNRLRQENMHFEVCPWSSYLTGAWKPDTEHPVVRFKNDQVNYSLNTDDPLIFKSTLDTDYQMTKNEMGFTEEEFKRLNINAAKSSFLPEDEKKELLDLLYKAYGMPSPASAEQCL
Outline: (§1)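 Substrate (2 µmol) stirred with calf intestine ADA (1.7 units) in 0.05 M Na2HPO4, pH 7.5, 0.6 mL total. Aliquots withdrawn, diluted with buffer, and UV spectra recorded. Deamination followed as the fall in absorbance at 260 nm, expressed as percent deaminated at 24 h and 48 h.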

[5] = target: T1, Adenosine deaminase (Bos taurus); experiment: Activity of calf intestine adenosine deaminase assessed as deamination after 48 hrs; design: concentration or dose not given beside the values; outline: as §1
HFF [6] = experiment: (§2) Cytotoxicity against HFF cells by plaque reduction assay; format: cell-based; conditions: human, hff
Outline: (§3)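 Cytotoxicity scored visually in uninfected HFF cells run alongside the HCMV plaque reduction assays.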

HFF [7] = experiment: (§4) Cytotoxicity against HFF cells by neutral red uptake assay; format: cell-based; conditions: human, hff
Outline: (§5)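 Uninfected HFF cells, run alongside the HCMV cytopathic effect inhibition assay. Cytotoxicity read by neutral red uptake.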

Murid betaherpesvirus 1 = experiment: Antiviral activity against Murine cytomegalovirus infected in mouse embryonic fibroblast cells by plaque reduction assay; format: functional, organism-based; conditions: Murid betaherpesvirus 1, Fibroblast
Outline: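 MCMV plaque reduction assay in mouse embryonic fibroblast (MEF) cells; EC50 from plaque counts.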

MEF = experiment: Cytotoxicity against MEF cells; format: cell-based; conditions: mouse
Human alphaherpesvirus 1 [8] = experiment: Antiviral activity against HSV1 infected in african green monkey BSC1 cells by ELISA; format: functional, organism-based; conditions: Human alphaherpesvirus 1, BSC-1
[9] = Cytotoxicity against african green monkey BSC1 cells; format: cell-based; conditions: chlorocebus aethiops, bsc-1
Human alphaherpesvirus 1 [10] = experiment: Antiviral activity against HSV1 infected in human foreskin fibroblast cells; format: functional, organism-based
Human alphaherpesvirus 2 = experiment: Antiviral activity against HSV2 infected in human foreskin fibroblast cells; format: functional, organism-based
Human alphaherpesvirus 3 = experiment: Antiviral activity against Varicella zoster virus infected in human foreskin fibroblast cells; format: functional, organism-based; conditions: Human alphaherpesvirus 3, Fibroblast
Human betaherpesvirus 5 [11] = experiment: Antiviral activity against cyclopropavir-resistant Human cytomegalovirus isolate 2696r with phosphotransferase UL97 mutation by plaque reduction assay; format: functional, organism-based; conditions: Human betaherpesvirus 5, isolate 2696r
Outline: (§6)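 Plaque reduction in HFF cells with UL97-mutant HCMV raised from Towne: E8 (two point mutations in UL97, selected by growth in synadenol) and 2696r (truncated UL97, selected in cyclopropavir). Four drug concentrations tested in duplicate; EC50 from plaque counts.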

Human betaherpesvirus 5 [12] = experiment: Antiviral activity against Human cytomegalovirus E8 with phosphotransferase UL97 two point mutation by plaque reduction assay; format: functional, organism-based; conditions: Human betaherpesvirus 5, E8; outline: as §6
[13] = as §2; format: cell-based; conditions: human, HFF cells; outline: as §3
[14] = as §4; format: cell-based; conditions: human, HFF cells; outline: as §5

| SMILES | EC50 (Human betaherpesvirus 5 [1]) [µM] | EC50 (Human betaherpesvirus 5 [2]) [µM] | EC50 (Human gammaherpesvirus 4) [µM] | CC50 ([3]; akata) [µM] | Activity (Hepatitis B virus) | Activity (Hepatitis C virus) | Activity [4] [%] | Activity [5] [%] | CC50 (HFF [7]) [µM] | also measured |
| --- | --- | --- | --- | --- | --- | --- | --- | --- | --- | --- |
| Nc1ncnc2c1ncn2/C=C1/C[C@H]1[C@@H](O)CO | > 100 | > 60 | 52.6 | 61.5 | inactive | inactive | 0 | 0 | – | – |
| Nc1nc2c(ncn2/C=C2\C[C@@H]2[C@@H](O)CO)c(=O)[nH]1 | > 100 | > 300 | 18 | 61 | inactive | inactive | – | – | – | – |
| Nc1nc2c(ncn2/C=C2/C[C@H]2[C@@H](O)CO)c(=O)[nH]1 | 6.8 | 7.5 | 8 | 78 | inactive | inactive | – | – | 299 | CC50 (HFF [6]): > 100 µM; EC50 (Murid betaherpesvirus 1): 11.3 µM; Activity (MEF): Not Active; EC50 (Human alphaherpesvirus 1 [8]): 50 µM; CC50 [9]: > 100 µM; Activity (Human alphaherpesvirus 1 [10]): inactive; Activity (Human alphaherpesvirus 2): inactive; EC50 (Human alphaherpesvirus 3): 47 µM; EC50 (Human betaherpesvirus 5 [11]): > 100 µM; EC50 (Human betaherpesvirus 5 [12]): 72 µM |
| Nc1ncnc2c1ncn2/C=C1/C[C@@H]1[C@H](O)CO | > 100 | 300 | > 20 | 50.5 | inactive | inactive | 45 | 80 | – | – |
| Nc1ncnc2c1ncn2/C=C1\C[C@@H]1[C@H](O)CO | > 100 | > 60 | > 20 | 57 | inactive | inactive | 85 | 100 | – | CC50 (HFF [6]): > 100 µM |
| Nc1nc2c(ncn2/C=C2\C[C@H]2[C@@H](O)CO)c(=O)[nH]1 | > 100 | > 60 | 40 | 75 | inactive | inactive | – | – | 298 | – |
| Nc1nc2c(ncn2/C=C2/C[C@@H]2[C@@H](O)CO)c(=O)[nH]1 | > 100 | > 300 | > 20 | 56 | inactive | inactive | – | – | – | – |
| Nc1ncnc2c1ncn2/C=C1/C[C@H]1[C@H](O)CO | > 100 | > 60 | 60 | 93.5 | inactive | inactive | 0 | 0 | 206 | – |
| Nc1ncnc2c1ncn2/C=C1\C[C@H]1[C@@H](O)CO | > 100 | > 60 | 17 | 73 | inactive | inactive | 100 | 100 | 264 | – |
| Nc1nc2c(ncn2COCCO)c(=O)[nH]1 [ACYCLOVIR] | – | – | 3.3 | – | inactive | inactive | – | – | – | CC50 ([3]; Akata cells): > 100 µM |
| Nc1nc2c(ncn2COC(CO)CO)c(=O)[nH]1 [GANCICLOVIR] | 1.2 | 0.04 | – | – | inactive | inactive | – | – | – | EC50 (Murid betaherpesvirus 1): 5.5 µM; EC50 (Human betaherpesvirus 5 [11]): 42 µM; EC50 (Human betaherpesvirus 5 [12]): 22 µM |
| Nc1nc2c(ncn2/C=C2\C[C@@H]2[C@H](O)CO)c(=O)[nH]1 | > 100 | > 60 | > 20 | 67 | inactive | inactive | – | – | > 300 | – |
| Nc1nc2c(ncn2/C=C2/C[C@H]2[C@H](O)CO)c(=O)[nH]1 | > 100 | > 300 | > 20 | 62.6 | inactive | inactive | – | – | – | – |
| Nc1nc2c(ncn2/C=C2/CC2(CO)CO)c(=O)[nH]1 [FILOCICLOVIR] | 0.46 | 0.49 | 0.22 | – | inactive | inactive | – | – | – | CC50 [13]: > 100 µM; CC50 [14]: > 100 µM; EC50 (Human betaherpesvirus 5 [11]): 28 µM; EC50 (Human betaherpesvirus 5 [12]): 8 µM |
| Nc1nc2c(ncn2/C=C2\C[C@H]2[C@H](O)CO)c(=O)[nH]1 | > 100 | > 300 | 58.7 | 86.6 | inactive | inactive | – | – | – | CC50 (HFF [6]): > 300 µM |
| Nc1ncnc2c1ncn2/C=C1\C[C@H]1[C@H](O)CO | > 100 | > 60 | 9.8 | 72.7 | inactive | inactive | 65 | 85 | 194 | – |
| Nc1nc(O)c2ncn(COC(CO)CO)c2n1 [GANCICLOVIR] | – | – | – | – | – | – | – | – | – | CC50 [13]: > 100 µM; CC50 [14]: > 100 µM |
| Nc1ncnc2c1ncn2/C=C1/C[C@@H]1[C@@H](O)CO | > 100 | > 60 | 43 | 55 | inactive | inactive | 65 | 80 | > 300 | – |
| Nc1ncnc2c1ncn2/C=C1\C[C@@H]1[C@@H](O)CO | > 100 | > 300 | 50.4 | 50.6 | inactive | inactive | 100 | 100 | – | – |
| Nc1nc2c(ncn2/C=C2/C[C@@H]2[C@H](O)CO)c(=O)[nH]1 | > 100 | > 300 | 43 | 54 | inactive | inactive | – | – | – | – |
